Experimental data taken from ChEMBL document CHEMBL3808298, “The combination of quinazoline and chalcone moieties leads to novel potent heterodimeric modulators of breast cancer resistance protein (BCRP/ABCG2)” (Eur J Med Chem, 2016).
pIC50: −log10 of the molar value. The source made the active and inactive calls. No cut-off for these calls is given here.

Tests used:
[1] = target: T1, Broad substrate specificity ATP-binding cassette transporter ABCG2 (Homo sapiens, UniProt Q9UNQ0); experiment: Inhibition of human C-terminal GFP-tagged ABCG2 expressed in MDCK2 cells using pheophorbide A as substrate preincubated for 20 mins followed by substrate addition measured after 120 mins by flow cytometry; assay type: cell-based, MDCK-II
T1 sequence (Q9UNQ0 whole entry): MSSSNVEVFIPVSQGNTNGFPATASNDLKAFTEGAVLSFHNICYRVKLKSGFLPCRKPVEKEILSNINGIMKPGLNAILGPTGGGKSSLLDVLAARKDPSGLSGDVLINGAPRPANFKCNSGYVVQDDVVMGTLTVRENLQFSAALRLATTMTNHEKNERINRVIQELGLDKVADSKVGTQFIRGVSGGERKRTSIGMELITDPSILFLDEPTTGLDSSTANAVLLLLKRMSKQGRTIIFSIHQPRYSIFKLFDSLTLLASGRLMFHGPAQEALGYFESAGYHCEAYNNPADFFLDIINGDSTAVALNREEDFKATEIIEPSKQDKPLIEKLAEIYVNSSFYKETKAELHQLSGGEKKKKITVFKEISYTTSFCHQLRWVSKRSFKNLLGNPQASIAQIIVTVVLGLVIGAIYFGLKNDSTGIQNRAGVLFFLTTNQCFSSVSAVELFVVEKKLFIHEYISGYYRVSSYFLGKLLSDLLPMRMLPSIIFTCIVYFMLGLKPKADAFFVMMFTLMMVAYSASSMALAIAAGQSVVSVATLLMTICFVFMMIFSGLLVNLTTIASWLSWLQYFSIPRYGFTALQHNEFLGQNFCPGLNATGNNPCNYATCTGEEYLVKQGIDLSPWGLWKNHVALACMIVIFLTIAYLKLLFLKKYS
How it was run: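 MDCK II BCRP cells, about 45,000/well in KHB, preincubated with compound for 20 min at 37 °C, 5% CO2. Pheophorbide A added (5 µM solution), then 120 min to steady state. Flow cytometry: excitation 488 nm, emission >670 nm (FL3); GFP in FL1. IC50 from 4-parameter logistic fit; duplicates.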

[2] = target: T1, Broad substrate specificity ATP-binding cassette transporter ABCG2; experiment: Inhibition of vanadate-sensitive ATPase activity of recombinant human ABCG2 expressed in baculovirus infected Sf9 cell membrane assessed as decrease in inorganic phosphate production at 1 uM after 20 mins by colorimetry; conditions: sf9, 20 min
How it was run: (§1)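 Sf9 membranes from cells infected with baculovirus carrying human wild-type ABCG2, cholesterol-loaded; protein by BCA. Buffer: 40 mM MOPS-Tris pH 7.0, 50 mM KCl, 2 mM DTT, 500 µM EGTA-Tris, 5 mM azide, 1 mM ouabain, 10 µg protein. Reaction started with 3.3 mM MgATP, 20 min at 37 °C. Basal activity with 1 mM orthovanadate; 1 µM quercetin and 1 µM Ko143 as references. Pi by molybdate/ascorbate at 880 nm against K2HPO4 standard; triplicates.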

[3] = target: T1, Broad substrate specificity ATP-binding cassette transporter ABCG2; experiment: Inhibition of vanadate-sensitive ATPase activity of recombinant human ABCG2 expressed in baculovirus infected Sf9 cell membrane assessed as decrease in inorganic phosphate production up to 1 uM after 20 mins by colorimetry; conditions: sf9, 20 min; how it was run: as §1
[4] = target: T1, Broad substrate specificity ATP-binding cassette transporter ABCG2; experiment: Induction of vanadate-sensitive ATPase activity of recombinant human ABCG2 expressed in baculovirus infected Sf9 cell membrane assessed as increase in inorganic phosphate production at >1 uM after 20 mins by colorimetry; conditions: sf9, 20 min; how it was run: as §1
[5] = target: ATP-dependent translocase ABCB1 (Homo sapiens, UniProt P08183); experiment: Inhibition of ABCB1 in human A2780/ADR cells incubated for 30 mins measured up to 3600 secs with time intervals of 60 secs by calcein accumulation assay; assay type: cell-based
Chain of ATP-dependent translocase ABCB1 (P08183 whole entry): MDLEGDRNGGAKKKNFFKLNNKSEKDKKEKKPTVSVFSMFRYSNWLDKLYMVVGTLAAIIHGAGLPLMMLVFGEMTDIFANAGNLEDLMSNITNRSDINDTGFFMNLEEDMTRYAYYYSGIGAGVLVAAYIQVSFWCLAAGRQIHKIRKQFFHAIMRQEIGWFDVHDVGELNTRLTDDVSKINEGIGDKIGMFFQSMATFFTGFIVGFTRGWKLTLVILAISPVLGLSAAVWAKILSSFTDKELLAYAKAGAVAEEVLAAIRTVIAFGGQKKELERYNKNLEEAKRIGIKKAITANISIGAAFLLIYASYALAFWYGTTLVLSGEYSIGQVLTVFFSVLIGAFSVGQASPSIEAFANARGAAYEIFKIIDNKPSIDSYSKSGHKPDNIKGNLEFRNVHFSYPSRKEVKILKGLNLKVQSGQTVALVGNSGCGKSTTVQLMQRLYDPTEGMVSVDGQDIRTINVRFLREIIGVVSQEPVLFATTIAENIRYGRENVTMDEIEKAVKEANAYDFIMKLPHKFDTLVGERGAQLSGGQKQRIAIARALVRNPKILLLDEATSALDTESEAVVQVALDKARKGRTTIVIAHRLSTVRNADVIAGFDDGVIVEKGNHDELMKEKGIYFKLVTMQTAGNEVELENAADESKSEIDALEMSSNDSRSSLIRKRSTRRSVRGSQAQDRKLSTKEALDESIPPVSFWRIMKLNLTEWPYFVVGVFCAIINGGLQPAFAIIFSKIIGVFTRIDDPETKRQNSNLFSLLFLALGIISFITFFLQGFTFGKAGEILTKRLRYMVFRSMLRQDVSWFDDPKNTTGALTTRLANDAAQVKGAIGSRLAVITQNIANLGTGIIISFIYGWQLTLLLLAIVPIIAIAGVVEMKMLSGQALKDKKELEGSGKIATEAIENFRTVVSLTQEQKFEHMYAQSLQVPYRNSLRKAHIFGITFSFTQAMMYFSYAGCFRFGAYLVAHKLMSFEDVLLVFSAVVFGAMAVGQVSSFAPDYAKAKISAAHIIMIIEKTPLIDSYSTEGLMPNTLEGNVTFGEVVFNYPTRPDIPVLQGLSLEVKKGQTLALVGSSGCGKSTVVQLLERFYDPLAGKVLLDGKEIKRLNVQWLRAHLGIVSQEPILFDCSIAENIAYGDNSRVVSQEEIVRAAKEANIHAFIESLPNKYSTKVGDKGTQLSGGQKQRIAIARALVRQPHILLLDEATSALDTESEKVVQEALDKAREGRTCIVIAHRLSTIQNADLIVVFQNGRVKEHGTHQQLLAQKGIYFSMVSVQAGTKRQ

[6] = Cytotoxicity against MDCK2 cells assessed as reduction in cell viability after 72 hrs by MTT assay; assay type: cell-based, Canis lupus familiaris, MDCK-II; conditions: dog
How it was run: (§2)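 Seeding 3 x 10³ cells/well, 6 h attachment at 37 °C, 5% CO2, then compound for 72 h. Controls: 10% DMSO (positive), medium (negative). MTT 5 mg/ml stock for 1 h; formazan in DMSO; A570, background 690 nm. Normalized to control; GI50 from variable-slope sigmoidal fit.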

[7] = Cytotoxicity against MDCK2 cells expressing human C-terminal GFP-tagged ABCG2 assessed as reduction in cell viability after 72 hrs by MTT assay; assay type: ADME, cell-based, Canis lupus familiaris, MDCK-II; conditions: dog; how it was run: as §2
[8] = system: ABCG2; experiment: Therapeutic ratio of GI50 for MDCK2 cells expressing human C-terminal GFP-tagged ABCG2 to IC50 for human C-terminal GFP-tagged ABCG2 expressed in MDCK2 cells; assay type: ADME, cell-based; conditions: dog, read-out: TI
How it was run: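 Ratio of GI50 from a 72 h MTT assay in MDCK II BCRP cells to IC50 from the pheophorbide A assay in the same cells.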

[9] = target: ABCB1 (P-glycoprotein) (Homo sapiens, UniProt P08183); experiment: Inhibition of ABCB1 in human A2780/ADR cells at 10 uM incubated for 30 mins measured up to 3600 secs with time intervals of 60 secs by calcein accumulation assay relative to cyclosporine A; assay type: cell-based; conditions: probe calcein, read-out: Imax
Chain of ABCB1 (P-glycoprotein) (Homo sapiens, UniProt P08183) (P08183 whole entry): as above
How it was run: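 A2780adr cells, about 30,000/well, preincubated with compound for 30 min. Calcein AM then added (1.25 µM solution); fluorescence (ex 485/em 520 nm) read every 60 s to 3600 s at 37 °C. […] IC50 by four-parameter logistic fit, variable slope.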

[10] = Cytotoxicity against human A2780/ADR cells overexpressing ABCB1 assessed as reduction in cell viability after 72 hrs by MTT assay; assay type: ADME, cell-based
How it was run: (§3)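 MTT assay in A2780 and ABCB1-overexpressing doxorubicin-resistant A2780adr cells; A2780adr given 1 μM doxorubicin for one passage every 10 passages. 8 x 10³ cells/well, 6 h attachment, 72 h compound exposure at 37 °C, 5% CO2. MTT 1 h, DMSO solubilization, A570 with 690 nm background. Normalized data; GI50 by variable-Hill-slope sigmoidal regression.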

[11] = Cytotoxicity against human A2780 cells assessed as reduction in cell viability after 72 hrs by MTT assay; assay type: cell-based; how it was run: as §3
[12] = system: ABCB1 (P-glycoprotein); experiment: Therapeutic ratio of GI50 for human A2780/ADR cells overexpressing ABCB1 to IC50 for ABCB1 in human A2780/ADR cells; assay type: ADME, cell-based; conditions: read-out: TI
[13] = system: MDCK-II; experiment: Potentiation of SN-38-induced cytotoxicity in MDCK2 cells assessed as decrease in cell viability at 0.01 to 0.1 uM after 72 hrs by MTT assay; assay type: functional, cell-based; conditions: Canis lupus familiaris
How it was run: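 SN-38 dose-response curves in MDCK II BCRP cells (canine kidney line stably transfected with human ABCG2 C-terminally fused to GFP) and parental MDCK II wild-type cells. Modulator was present at a final 0.01 or 0.1 µM. Cells were seeded at 3 x 10³ per well, attached 6 h, then exposed 72 h. MTT was read at 570 nm minus 690 nm. Data were normalized and fitted with variable-slope sigmoidal regression.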

[14] = Cytotoxicity against MDCK2 cells expressing human C-terminal GFP-tagged ABCG2 assessed as reduction in cell viability at 10 uM after 72 hrs by MTT assay; assay type: ADME, cell-based, Canis lupus familiaris; conditions: dog, mdck-ii
[15] = Cytotoxicity against MDCK2 cells assessed as reduction in cell viability at 10 uM after 72 hrs by MTT assay; assay type: cell-based, Canis lupus familiaris; conditions: dog, mdck-ii

| Structure (SMILES) | pIC50 [1] | pIC50 [5] | GI50 at 72 h [6] | GI50 at 72 h [7] | selectivity ratio [8] | other results |
| --- | --- | --- | --- | --- | --- | --- |
| COc1cccc(/C=C/C(=O)c2ccc(Nc3ncnc4cc(OC)c(OC)cc34)cc2)c1 | 6.41 | 5.12 | – | – | – | inhibition (INH) [2]: Active; inhibition (INH) [3]: Active; Activity [4]: Not Active |
| COc1ccc(/C=C/C(=O)c2cccc(Nc3ncnc4cc(OC)c(OC)cc34)c2)cc1 | 6.49 | 5.38 | 16.9 µM | 12.7 µM | 40 | inhibition (INH) [2]: Active |
| COc1ccc(/C=C/C(=O)c2ccc(Nc3nc(-c4ccccc4)nc4ccccc34)cc2)cc1 | 5.45 | – | – | – | – | – |
| O=C(/C=C/c1ccccc1)c1ccc(Nc2nc(-c3ccccc3)nc3ccccc23)cc1 | 6.04 | – | – | – | – | – |
| COc1ccc(/C=C/C(=O)c2cccc(Nc3ncnc4cc(OC)c(OC)cc34)c2)cc1OC | 5.77 | 6.07 | 6.14 µM | 11.5 µM | 7 | inhibition (INH) [2]: Active; inhibition at 30 min, 10 µM [9]: 68%; GI50 at 72 h [10]: 1.5 µM; GI50 at 72 h [11]: 1.35 µM; selectivity ratio [12]: 2 |
| COc1ccc(/C=C/C(=O)c2cccc(Nc3nc(-c4ccccc4)nc4ccccc34)c2)cc1 | 6.01 | – | – | – | – | – |
| COc1ccc(/C=C/C(=O)c2cccc(Nc3nc(-c4ccc(OC)c(OC)c4)nc4ccccc34)c2)cc1 | 6.68 | 5.89 | 10.3 µM | 13.1 µM | 62 | inhibition at 30 min, 10 µM [9]: 70%; GI50 at 72 h [10]: 3.25 µM; GI50 at 72 h [11]: 4.39 µM; selectivity ratio [12]: 3 |
| COc1ccc(/C=C/C(=O)c2cccc(Nc3nc(-c4ccc(OC)c(OC)c4)nc4ccccc34)c2)cc1OC | 6.22 | 6.32 | 12.6 µM | 10.9 µM | 18 | inhibition at 30 min, 10 µM [9]: 76%; GI50 at 72 h [10]: 1.71 µM; GI50 at 72 h [11]: 1.98 µM; selectivity ratio [12]: 4 |
| COc1ccc(-c2nc(Nc3ccc(C(=O)/C=C/c4ccccc4)cc3)c3ccccc3n2)cc1OC | 5.96 | – | – | – | – | – |
| COc1ccc2c3c([nH]c2c1)[C@H](CC(C)C)N1C(=O)[C@H](CCC(=O)OC(C)(C)C)NC(=O)[C@@H]1C3 | – | – | 10.9 µM | 11.1 µM | – | Activity [13]: Active |
| COc1ccc(/C=C/C(=O)c2ccc(Nc3nc(-c4ccc(OC)c(OC)c4)nc4ccccc34)cc2)cc1 | 5.50 | – | – | – | – | – |
| COc1ccc(/C=C/C(=O)c2ccc(Nc3nc(-c4ccccc4)nc4ccccc34)cc2)cc1OC | 6.54 | 4.73 | 3.46 µM | 4.8 µM | 17 | Activity [14]: Toxic; Activity [15]: Toxic |
| COc1cccc(/C=C/C(=O)c2cccc(Nc3nc(-c4ccc(OC)c(OC)c4)nc4ccccc34)c2)c1 | 6.51 | 5.08 | 65.5 µM | 84.7 µM | 273 | – |
| COc1cccc(/C=C/C(=O)c2cccc(Nc3nc(-c4ccccc4)nc4ccccc34)c2)c1 | 6.17 | – | – | – | – | Activity [14]: Toxic; Activity [15]: Toxic |
| COc1cccc(/C=C/C(=O)c2ccc(Nc3ncnc4ccccc34)cc2)c1 | 6.17 | 5.25 | – | – | – | Activity [14]: Toxic; Activity [15]: Toxic |
| COc1ccc(/C=C/C(=O)c2cccc(Nc3ncnc4ccccc34)c2)cc1 | 6.05 | 5.15 | – | – | – | – |
| COc1ccc(/C=C/C(=O)c2cccc(Nc3ncnc4ccccc34)c2)cc1OC | 5.89 | 6.38 | 3.42 µM | 5.14 µM | 4 | inhibition at 30 min, 10 µM [9]: 66%; GI50 at 72 h [10]: 0.7 µM; GI50 at 72 h [11]: 0.65 µM; selectivity ratio [12]: 2 |
| COc1ccc(/C=C/C(=O)c2cccc(Nc3nc(-c4ccccc4)nc4ccccc34)c2)cc1OC | 6.34 | – | – | – | – | – |
| COc1cccc(/C=C/C(=O)c2ccc(Nc3nc(-c4ccc(OC)c(OC)c4)nc4ccccc34)cc2)c1 | 6.44 | 4.84 | – | – | – | – |
| COc1cccc(/C=C/C(=O)c2ccc(Nc3nc(-c4ccccc4)nc4ccccc34)cc2)c1 | 6.06 | 4.49 | – | – | – | Activity [14]: Toxic; Activity [15]: Toxic |
| COc1ccc(/C=C/C(=O)c2ccc(Nc3ncnc4cc(OC)c(OC)cc34)cc2)cc1OC | 5.91 | – | – | – | – | inhibition (INH) [2]: Active |
